Measurements from the array DNA melting data of Ke et al. (doi:10.1101/2024.01.08.574731).

What was measured:
[1] = folding enthalpy; higher = less favourable; fluorescence melt of hairpins on a sequencing array, two-state fit; conditions: sodium 0.088 M
Outline: (§1)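 Melting temperature and folding enthalpy were derived from bootstrapped two-state fits. The fitted temperatures were raised by 9.35 °C to agree with UV melts, and four replicates were combined by inverse variance. The underlying data were Cy3 fluorescence images of library hairpins, with annealed Cy3 and quencher oligos, on a sequenced MiSeq flow cell in 50 mM Na-HEPES pH 8.0, 25 mM NaCl, taken in 2.5 °C steps up to 60 °C, normalised to pre-quench Cy3 and to control constructs.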

[2] = melting temperature; fluorescence melt of hairpins on a sequencing array, two-state fit, raised by 9.35 °C to match UV melts; conditions: sodium 0.088 M
Outline: as §1

| Sequence | folding enthalpy [1] | Tm [2] |
| --- | --- | --- |
| GATCACACATGTGATC ((((((....)))))) | -38.1 kcal/mol | 57.9 °C |
| GCAATAGGAAACTATTGC (((((((....))))))) | -45.8 kcal/mol | 56 °C |
| GCTAAGGGAAACCCTAGC ((((.((....)).)))) | -32.5 kcal/mol | 42.7 °C |
| GCGCCGCGAAAGCGCAGC ((..(((....)))..)) | -14.1 kcal/mol | 59.8 °C |
| GGTTCAGGAAACTGAATC (.(((((....))))).) | -30.1 kcal/mol | 44.2 °C |
| GCAAACGAAAGTTTGTGC ((((((....)))..))) | -25.2 kcal/mol | 52.8 °C |
| GTGTCCGAAAGGAACAC ((((((....))).))) | -30 kcal/mol | 52.8 °C |
| GTTGACGGAAACGTCAAC (((((((....))))))) | -33.6 kcal/mol | 66.9 °C |
| GGCGGCGAAAGCCGCGCC ((((((....)))..))) | -6.34 kcal/mol | 68 °C |
| GCGCGGCGAAAGCAGTGC ((.(.((....)).).)) | -29.1 kcal/mol | 65.5 °C |
| GAACACCCGAAAGGGTTC (((..(((....)))))) | -8.81 kcal/mol | 30.7 °C |
| GGAGGGGGAAACTCCTCC (((((.(....).))))) | -32.6 kcal/mol | 53.8 °C |
| GGGTTTGGAAACGAACCC (((((.(....).))))) | -59.2 kcal/mol | 52.3 °C |
| GCATATACGAAAGTATGC (((..(((....)))))) | -22.3 kcal/mol | 41.5 °C |
| GTCTCGGGAAACTGAGGC (.(((.(....).))).) | -30.8 kcal/mol | 38.8 °C |
| GCCCACTCGAAAGAGGGC (((..(((....)))))) | -22.5 kcal/mol | 50.6 °C |
| GATCAAGGTCTTGATC ((((((....)))))) | -37.5 kcal/mol | 48.6 °C |
| GAGTATGGAAACATATTC ((.((((....)))).)) | -21.2 kcal/mol | 30.8 °C |
| GCCCAGCGAAAGCTACGC ((..(((....)))..)) | -5.73 kcal/mol | 30.2 °C |
| GATCGCAAAGGCGATC ((((((....)))))) | -41.9 kcal/mol | 63.9 °C |
| GAGGTGCGAAAGCATCTC (((.(((....))).))) | -34 kcal/mol | 59.3 °C |
| GATCAGAACTCTGATC ((((((....)))))) | -37.6 kcal/mol | 48.4 °C |
| GATCACCCCGGTGATC ((((((....)))))) | -36.8 kcal/mol | 59.8 °C |

| Sequence | folding enthalpy [1] | Tm [2] |
| --- | --- | --- |
| GTTGAGCCGAAAGGCAAC (((..(((....)))))) | -10.6 kcal/mol | 38.8 °C |
| GGGCACGGAAACGTGCTC (.(((((....))))).) | -14.6 kcal/mol | 63.2 °C |
| GATCATGCTAATGATC ((((((....)))))) | -42.7 kcal/mol | 57.2 °C |
| GAAAGCGAAAGCTCGTTC ((((((....)))..))) | -9.57 kcal/mol | 25.9 °C |
| GATCTATTCTAGATC ((((((...)))))) | -27.6 kcal/mol | 41.3 °C |
| GACCCTACGAAAGTAGTC (((..(((....)))))) | -11.3 kcal/mol | 28 °C |
| GGCATCGAAAGATTAGCC ((((((....)))..))) | -28.2 kcal/mol | 43.7 °C |
| GATGGTGAAAACCATC ((((((....)))))) | -36.5 kcal/mol | 57.8 °C |
| GGTTTCGAAAGAAGACC ((((((....))).))) | -19.5 kcal/mol | 36.8 °C |
| CGTTTGCGGAAACGCACG (((..(((....)))))) | -10.4 kcal/mol | 39.8 °C |
| CGATAGCGGAAACGCTCG (((..(((....)))))) | -13.9 kcal/mol | 41 °C |
| GAGGCCGAAAGGCGACTC ((((((....)))..))) | -12.7 kcal/mol | 44.7 °C |
| GAGAGACCGAAAGGTCTC (((..(((....)))))) | -9.65 kcal/mol | 62.5 °C |
| GTTGACGGAAACGTTAAC (((.(((....))).))) | -27 kcal/mol | 47.1 °C |
| CGCCTCGGAAACGAGCG (((.(((....)))))) | -26.9 kcal/mol | 54.8 °C |
| GCCTCCCGAAAGGGTGGC (((.(((....))).))) | -36.1 kcal/mol | 67.9 °C |
| GCGATTCATCGC ((((....)))) | -30.1 kcal/mol | 58.3 °C |
| GGAGCCGAAAGGCAGTCC ((((((....)))..))) | -13.2 kcal/mol | 36.1 °C |
| GATGATGGAAACATCGTC ((.((((....)))).)) | -32.3 kcal/mol | 47.4 °C |
| GACTAAGAAATTAGTC ((((((....)))))) | -24.9 kcal/mol | 40.5 °C |
| GATCATAACGATGATC ((((((....)))))) | -31.5 kcal/mol | 45.9 °C |
| GTACGGGGAAACCCACAC ((..(((....)))..)) | -16.3 kcal/mol | 30.4 °C |
| GTTGGTGCGAAAGCAAAC (((..(((....)))))) | -20.7 kcal/mol | 43 °C |

| Sequence | folding enthalpy [1] | Tm [2] |
| --- | --- | --- |
| CGTTCGGAAACGAGAACG ((((((....)))..))) | -27.9 kcal/mol | 41.2 °C |
| GTACTCGAAAGAGATAC ((((((....))).))) | -18 kcal/mol | 34.5 °C |
| GTACTAGGAAACTAGCAC ((.((((....)))).)) | -22.1 kcal/mol | 32.2 °C |
| GCCTCGGGAAACCAAGGC ((((.((....)).)))) | -34.9 kcal/mol | 47.6 °C |
| GGGGTCGGAAACGACCTC (.(((((....))))).) | -14.1 kcal/mol | 61.4 °C |
| GGTTGCGGAAACACAACC (((((.(....).))))) | -40 kcal/mol | 48.4 °C |
| GTCAACGAAAGTTCTGAC ((((((....)))..))) | -13.3 kcal/mol | 25.9 °C |
| GATTGGCGAAAGCCATC (((.(((....)))))) | -9.48 kcal/mol | 41.3 °C |
| GCCAGCGAAAGCTACGGC ((((((....)))..))) | -19.9 kcal/mol | 49.8 °C |
| GCGGAGCGAAAGCACGGC ((.(.((....)).).)) | -9.69 kcal/mol | 45.5 °C |
| GAAACCGAAAGGTTTC ((((((....)))))) | -29.4 kcal/mol | 67.1 °C |
| GTATGCGAAAGCACCTAC ((((((....)))..))) | -5.96 kcal/mol | 22.1 °C |
| CGGCACGGAAACGTACCG (((.(((....))).))) | -30.5 kcal/mol | 50.4 °C |
| GATCATAAAAATGATC ((((((....)))))) | -27.4 kcal/mol | 36.8 °C |
| GAGGCACGAAAGTGTCTC (((.(((....))).))) | -29 kcal/mol | 64.5 °C |
| ACCTTGAAAAAGGT (((((....))))) | -13.4 kcal/mol | 47.3 °C |
| GTCCGACGAAAGTCAGAC (((.(((....))).))) | -23.5 kcal/mol | 50 °C |
| GATCGCTGGGCGATC ((((((...)))))) | -35.6 kcal/mol | 68.8 °C |
| GGATACGGAAACGCATCC ((((.((....)).)))) | -29.1 kcal/mol | 45.5 °C |
| GACTTCGCGAAAGCGGTC (((..(((....)))))) | -7.56 kcal/mol | 35.1 °C |
| GATCATACCAATGATC ((((((....)))))) | -39.4 kcal/mol | 48.4 °C |
| GCCATGCGAAAGCAACGC ((..(((....)))..)) | -8.26 kcal/mol | 29 °C |
| GTGTTGCCGAAAGGCCAC (((..(((....)))))) | -10.3 kcal/mol | 57.8 °C |
